Data set [1] deals with Rattus norvegicus. Nature of the data set: Inhibition of angiotensin I induced blood pressure in normotensive anesthetized rats at 30 ug/kg (i.v.) for 75 min. It is filed as functional. In a few lines: (§1)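 Male Sprague-Dawley normotensive rats (290-540 g), pentobarbital-anesthetized (50 mg/kg ip), intubated. Jugular vein cannulated for iv dosing and carotid artery for blood pressure. Control pressor response to angiotensin I (175 ng/kg iv) taken after vehicle (1 mL/kg). Compound given iv in distilled water or 5% sodium bicarbonate. Angiotensin I challenge repeated at 1.5 to 75 min, rise in pressure compared with control.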

Data set [2] concerns Rattus norvegicus. The data set can be described thus: Inhibition of angiotensin I induced blood pressure in normotensive anesthetized rats at 10 ug/kg (i.v.) for 5 min. The format is functional. The method, boiled down:
as §1

Data set [3] concerns Rattus norvegicus. Nature of the data set: Inhibition of angiotensin I induced blood pressure in normotensive anesthetized rats at 30 ug/kg (i.v.) for 10 min. The format is functional. The method, boiled down: as §1
Data set [4] has as its system Rattus norvegicus. Nature of the data set: Inhibition of angiotensin I induced blood pressure in normotensive anesthetized rats at 10 ug/kg (i.v.) for 1.5 min. The format is functional. The method, boiled down: as §1
Data set [5] deals with Rattus norvegicus. The data set can be described thus: Inhibition of angiotensin I induced blood pressure in normotensive anesthetized rats at 10 ug/kg (i.v.) for 10 min. It is filed as functional. In a few lines:
as §1

Data set [6] deals with Rattus norvegicus. The data set can be described thus: Inhibition of angiotensin I induced blood pressure in normotensive anesthetized rats at 30 ug/kg (i.v.) for 30 min. The format is functional. In a few lines:
as §1

Data set [7] in a line: Time required for 100% degradation by trypsin. The format is ADME.
Data set [8] deals with Rattus norvegicus. The data set can be described thus: Inhibition of angiotensin I induced blood pressure in normotensive anesthetized rats at 1 ug/kg (i.v.) for 1.5 min. The format is functional. The method, boiled down:
as §1

The next data set deals with chymotrypsin. The data set can be described thus: Time required for 50% degradation by chymotrypsin. The format is ADME. The note with it: read-out: Time (converted). In a few lines: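 Peptide (0.5–1.0 μmol) in 0.1 M Tris, pH 7.8, stirred at room temperature with chymotrypsin (37 units dissolved in 50 mL cold 0.001 N HCl; 0.050 mL per μmol peptide). Degradation followed over time by TLC.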

The subject of data set [9] is Rattus norvegicus. The data set can be described thus: Inhibition of angiotensin I induced blood pressure in normotensive anesthetized rats at 30 ug/kg (i.v.) for 60 min. The format is functional. The method, boiled down: as §1
Data set [10] is filed under the species Rattus norvegicus. The data set can be described thus: Time required for 100% degradation in rat intestinal homogenate. The format is ADME. In a few lines:
(§2)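 Rat small intestine was taken immediately after sacrifice and minced in Krebs Ringer (10 mL/g). Peptide (0.2–0.5 μmol) mixed with homogenate (1.0 mL per μmol), shaken at 37 °C. Degradation followed by TLC.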

Data set [11] has as its system Rattus norvegicus. Nature of the data set: Inhibition of angiotensin I induced blood pressure in normotensive anesthetized rats at 1 ug/kg (i.v.) for 5 min. It is filed as functional. In a few lines:
as §1

Data set [12] has as its system Rattus norvegicus. Nature of the data set: Inhibition of angiotensin I induced blood pressure in normotensive anesthetized rats at 1 ug/kg (i.v.) for 30 min. It is filed as functional. In a few lines:
as §1

Data set [13] deals with Rattus norvegicus. Nature of the data set: Inhibition of angiotensin I induced blood pressure in normotensive anesthetized rats at 10 ug/kg (i.v.) for 30 min. It is filed as functional. In a few lines:
as §1

For data set [14], the system named is Rattus norvegicus. Nature of the data set: Inhibition of angiotensin I induced blood pressure in normotensive anesthetized rats at 1 ug/kg (i.v.) for 60 min. It is filed as functional. In a few lines:
as §1

Data set [15] deals with Angiotensin-converting enzyme (Oryctolagus cuniculus) (UniProt P12822). Nature of the data set: Inhibition of Angiotensin I converting enzyme from rabbit lung. Conditions: read-out: I50.
A further data set relates to trypsin. The data set can be described thus: Time required for 50% degradation by trypsin. It is filed as ADME. Conditions: read-out: Time.
The subject of data set [16] is Rattus norvegicus. The data set can be described thus: Inhibition of angiotensin I induced blood pressure in normotensive anesthetized rats at 1 ug/kg (i.v.) for 10 min. It is filed as functional. The method, boiled down:
as §1

The nature of data set [17]: Time required for degradation by pepsin (none). It is filed as ADME.
Data set [18] can be described thus: Time required for 50% degradation in rat intestinal homogenate. It is filed as ADME. Conditions: read-out: Time (converted). The method, boiled down: as §2
Data set [19] deals with Rattus norvegicus. Nature of the data set: Inhibition of angiotensin I induced blood pressure in normotensive anesthetized rats at 10 ug/kg (i.v.) for 60 min. It is filed as functional. The method, boiled down: as §1
The test system of data set [20] is Rattus norvegicus. Nature of the data set: Inhibition of angiotensin I induced blood pressure in normotensive anesthetized rats at 30 ug/kg (i.v.) for 1.5 min. The format is functional. In a few lines: as §1
In data set [21] the test system is Rattus norvegicus. Nature of the data set: Inhibition of angiotensin I induced blood pressure in normotensive anesthetized rats at 30 ug/kg (i.v.) for 5 min. It is filed as functional. In a few lines:
as §1

Structures are written as SMILES. Starred links: 1 amine or outer side, 2 acyl side, 3 side chain; linkers in the order of their positions; H or OH if unused. Non-standard residues stand in square brackets, D forms with d. Residues, ends and D or L forms follow the SMILES beside them. *: point of attachment. X2 = O=C(CCC(=O)[*:2])[C@H](Cc1ccccc1)N[*:1]; X1 = O=C(CCC(=O)[*:2])[C@@H]1CCCN1[*:1]; Cyclobutanecarbonyl = O=C(C1CCC1)*

As for `NCCCC[C@H](NC(=O)[C@@H]1CCCN1C(=O)CCC(=O)[C@@H]1CCCN1C(=O)[C@H](Cc1ccc(O)cc1)NC(=O)C1CCC1)C(=O)N[C@@H](Cc1ccccc1)C(=O)CCC(=O)N1CCC[C@H]1C(=O)O` (Cyclobutanecarbonyl-Y[X1]PK[X2]P-OH), the Inhibition over time with Rattus norvegicus [1] was found to be 12.5%; with Rattus norvegicus [2], 23.5%; in the data set on Rattus norvegicus [3], 31.5%; in the data set with Rattus norvegicus [4], 39.5%; in the data set with Rattus norvegicus [5] it was 14.5%; in the data set with Rattus norvegicus [6], 17.3%. In addition, the Inhibition over time in the data set with Rattus norvegicus [8] is given as 24.3%; with Rattus norvegicus [9], 15.3%; in the data set with Rattus norvegicus [11], 0%; in the data set on Rattus norvegicus [12], 0%; in the data set on Rattus norvegicus [13], 7.8%; in the data set on Rattus norvegicus [14], 0%. For the same molecule, the Inhibition over time with Rattus norvegicus [16] amounted to 0%; in the data set with Rattus norvegicus [19], 0%; in the data set on Rattus norvegicus [20], 79.5%; in the data set on Rattus norvegicus [21], 45%. In addition, the Time in data set [7] was determined as 1 h; in the data set listed under Rattus norvegicus [10] it was 5 h; in data set [17] it was 20 h. The half-life with chymotrypsin is 22 h; in the data set on trypsin it was 5 min; in [18], 1 h. Also, in data set [15], the IC50 amounted to 3.4 nM.

The values above are taken from ChEMBL document CHEMBL1124054, “Synthesis and biological activity of ketomethylene-containing nonapeptide analogues of snake venom angiotensin converting enzyme inhibitors” (J Med Chem, 1988).
